Screens (PubChem)
The entries come from a sample that favours hits as a whole.
697 NFkB inh: inhibitors of PMA/ionomycin-induced NF-kB reporter, 697 cells, primary screen, B-cell NF-kB inhibitor project, cell-based, luminescence, uHTS; 697 B-cell NF-kB luciferase reporter, 16 h; inhibition, % at 4 µM; 0.33% of 330,000 active; AID 435022, 2010; in the data active = inhibition above about 35%
UPR XBP1 act: activators of adaptive XBP1 UPR arm, primary screen, cell-based, CHO-XBP1 luciferase reporter, luminescence, uHTS; IRE1-XBP1 UPR activation; percent of tunicamycin response, DMSO as zero; activation, % at 20 µM; 0.33% of 330,000 active;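 active = versus positive control, 20 µM dose yields 30% or more activation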
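Material: CHO-XBP1 cells stably carrying IRE1-XBP1-driven luciferase reporter | Medium: F12 with 10% serum | Compound dosing: 20 µM single concentration, DMSO 1% | Incubation: Overnight seeding at 37 °C, 6 h compound treatment at 37 °C | Detection: Steady-Glo luminescence read | Read-out basis: % activation of reporter signal versus tunicamycin and DMSO controls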
UPR CHOP act: activators of apoptotic CHOP UPR arm, primary screen, cell-based, CHO-CHOP luciferase reporter, luminescence, uHTS. UPR activation; percent of tunicamycin response over DMSO baseline. activation, % at 10 µM. 0.34% of 330,000 active. AID 449763, 2010;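 active = at 10 µM dose, activation of 40% or more, normalized to positive control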
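Evaluation: % reporter activation, DMSO baseline versus tunicamycin full activation; System: CHO-CHOP luciferase reporter cell line; Input: 500 cells/well; Incubation: 6 h compound treatment, 37 °C; Measured by: Steady-Glo luciferase luminescence; Dosing: one dose, 10 µM in 0.5% DMSO; Buffer or medium: F12 medium, 10% FBS; Benchmarks: positive tunicamycin 10 µg/mL, negative DMSO alone.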
Jurkat NFkB inh: inhibitors of induced NF-kB luciferase reporter, primary screen, TCR NF-kB activation inhibitor project, cell-based, luminescence, uHTS | AID 435003, 2010 | Jurkat, PMA/ionomycin-induced NF-kB luciferase reporter | inhibition, % at 4 µM | 0.53% of 330,000 active; in the data active = inhibition above about 50%
CHOP inh: inhibitors of CHOP promoter induction, primary screen, cell-based, unfolded protein response, luciferase reporter; CHO-K1 CHOP-promoter luciferase, tunicamycin-induced, 15-18 h; inhibition, % at 10 µM; 3.8% of 220,000 active;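 active = compounds that reduced the stress-induced luciferase reporter signal by more than about 70% of percent inhibition, limit read from the data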
CHOP inh conf: retest of CHOP induction inhibitors, confirmation, cell-based; shares compounds with CHOP inh; CHO-CHOP promoter luciferase reporter, tunicamycin-induced, luminescence; inhibition, % at 10 µM; 45% of 2,100 active; AID 504437, 2011;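 active = mean of three repeat readings of reporter signal inhibition above a set limit, cut at about 70% in these data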
697 NFkB conf: PMA/ionomycin-induced NF-kB reporter inhibitors, 697 retest, confirmation, B-cell NF-kB inhibitor project, cell-based, luminescence, single concentration; 697 B-cell NF-kB luciferase, 16 h; shares compounds with 697 NFkB inh; 35% of 2,000 active; AID 449746, 2010; inhibition, % at 4 µM; in the data active = inhibition mostly above about 28%, no sharp cut-off; inactive = mostly below about 22%
CHOP UPR conf: activators of apoptotic CHOP UPR arm, confirmation, cell-based, CHO-CHOP luciferase reporter, single concentration. AID 463112, 2010. CHO-CHOP cells, CHOP-luciferase reporter luminescence; percent of tunicamycin response, DMSO as zero. 64% of 1,000 active. activation, % at 10 µM. shares compounds with UPR CHOP act; in the data active = activation above about 33%
XBP1 UPR conf: IRE1-XBP1 UPR arm activators, confirmation, cell-based, CHO-XBP1 luciferase reporter, luminescence, single concentration. shares compounds with UPR XBP1 act. activation, % at 20 µM. AID 485299, 2010. 63% of 1,000 active;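 active = reporter signal at least 30% of the positive control's activation in two or more of four replicate wells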
Hits are given with their value; 0 = inactive; - = no result shown.

SMILES	697 NFkB inh	UPR XBP1 act	UPR CHOP act	Jurkat NFkB inh	CHOP inh	CHOP inh conf	CHOP UPR conf	others
Cc1nn(-c2ccc(F)cc2)c(Cl)c1C(=O)N(C)CC(=O)Nc1cccc(F)c1	0	0	0	0	-	-	-
O=C(CCN1C(=O)/C(=C\C=C\c2ccccc2)SC1=S)Nc1ccc(C(=O)O)cc1	0	0	0	0	-	-	-
CC(=O)N(C)c1ccc(NC(=O)Nc2ccc(C)c(C)c2)cc1	0	0	0	0	0	-	-
CC(=O)SC(C[N+](=O)[O-])c1cn(C(C)=O)c2ccccc12 (configuration not stated)	0	0	159	0	106	0	0
S=C(N/N=C/c1cccc2ccccc12)Nc1cccc(Cl)c1	0	0	0	0	0	-	-
CCc1nc(SCC(=O)N2c3ccccc3CC2C)c2c(C)c(C)sc2n1 (configuration not stated)	0	0	0	0	0	-	-	697 NFkB conf=0
NS(=O)(=O)c1ccc(N/N=C2/CCCCC2C2CCCCC2)c([N+](=O)[O-])c1 (configuration not stated)	0	55	0	0	108	115	-	XBP1 UPR conf=84
COc1ccc(N(CC(=O)NCc2ccc(F)cc2)C(=O)c2snc(C(N)=O)c2N)cc1OC	0	0	0	0	-	-	-
CC(C)c1ccccc1OCC(=O)Nc1ccc2[nH]ncc2c1	0	0	0	0	-	-	-
CC(OC(=O)CSc1ccccc1)C(=O)NC1CCCCC1C (configuration not stated)	0	0	0	0	-	-	-
NS(=O)(=O)c1cccc(-n2cnnn2)c1	0	0	0	0	0	-	-
CCOC(=O)c1c(NC(=O)c2cc(-c3ccc(Cl)s3)nc3ccccc23)sc(C(N)=O)c1C	-	-	-	-	0	-	-
CCc1nn2cc(-c3ccccc3)nc2s1	0	0	0	0	0	-	-
Cn1c2ccccc2c(=O)c2c(=O)n(-c3ccccc3)c(C3CCCCC3)nc21	0	0	0	0	0	-	-
CCc1cc(C(=O)c2ccccc2)c(N)s1	0	0	0	0	-	-	-
CCN(Cc1nc2cc(Cl)ccc2c(=O)[nH]1)C(=O)c1nn(C)c(=O)c2ccccc12	0	0	0	0	-	-	-
CCOc1cc(/C=C2/C(=O)ON=C2C)ccc1OCc1ccccc1	0	0	58	0	105	0	0
CCN(CC(=O)NCc1ccncc1)S(=O)(=O)c1ccc(OC)cc1	0	0	0	0	-	-	-
CCOc1cc(/C=C2/C(=O)ON=C2C)ccc1OCc1ccccc1F	0	0	112	0	99	112	68
CC(C)(C)c1cnnn1-c1ccc(C(=O)CCl)cc1	0	0	56	0	111	0	0
FC(F)(F)c1nnc(-c2ccccc2)nc1Sc1ccc(Cl)cc1	0	0	84	0	114	119	0
CCn1c(SCc2ccccc2Cl)nc2nc3c(cc2c1=O)CCCC3	-	-	-	-	0	-	-
CCCCC(=O)/C=C/n1c(=S)oc2ccccc21	0	0	120	0	108	0	0
Clc1nc2c(-c3ccccc3)nnn2c2ccccc12	0	0	60	0	101	0	0
C=C(C)C(=O)OC1(C(F)(F)F)Oc2cc(C)ccc2NC1=O (configuration not stated)	0	0	45	0	109	116	0
SMILES	697 NFkB inh	UPR XBP1 act	UPR CHOP act	Jurkat NFkB inh	CHOP inh	CHOP inh conf	CHOP UPR conf	others
CC(C)(C)C1=CC(=O)C(=O)C(C(C)(C)C)=C1	0	0	144	0	104	0	326
CCCN1CCC(=O)N([C@H](CN=[N+]=[N-])Cc2ccccc2)CC1	0	0	0	0	-	-	-
O=C(Cn1nc(-c2ccccc2F)ccc1=O)Nc1ccc(S(=O)(=O)N2CCCCCC2)cc1	0	0	0	0	0	-	-
COc1cc(OC)c2c(-c3cccc(-c4ccc(N(C)C)cc4)c3)cc(=O)oc2c1	0	0	0	-	-	-	-	697 NFkB conf=0
Cc1cc(NC(=O)CSc2nnc(-c3c[nH]c4ccccc34)n2-c2ccc(Cl)cc2)no1	0	40	0	0	106	0	-	XBP1 UPR conf=0
COc1cccc(-n2nc(C(N)=O)c(O)cc2=O)c1	0	0	0	0	0	-	-
O=C1COc2ccc(C(=O)CCl)cc2N1	0	0	148	0	101	0	0
Cc1nc([N+](=O)[O-])c(Br)n1CC(=O)c1ccc2ccccc2c1	0	0	144	0	103	0	104
N#Cc1ccc(OCC(=O)Nc2nc(-c3cccnc3)cs2)cc1	0	0	0	0	-	-	-
O=[N+]([O-])c1cc(-c2ncccn2)c([N+](=O)[O-])s1	0	0	73	0	109	0	164
FC(F)(F)c1nnc(-c2ccccc2)nc1Sc1ccccc1	0	0	201	0	109	0	59
CCOC(=O)CCS(=O)(=O)c1nc(-c2ccccc2)cc(C(F)(F)F)n1	0	0	73	0	-	136	0
Cc1ccc(Cn2c(SCC(=O)Nc3cc(C)on3)nc3ccccc3c2=O)cc1	0	52	0	0	104	124	-	XBP1 UPR conf=48
CN(C)CC(C(=O)c1ccccc1)c1ccccc1 (configuration not stated)	0	0	159	0	-	0	41	697 NFkB conf=0
COc1ccc(-c2cc(C(F)(F)F)nc(S(C)(=O)=O)n2)cc1	0	0	43	0	106	0	0
c1ccc2nc(-c3nc4ccccc4[nH]3)ccc2c1	0	0	0	0	0	-	-	697 NFkB conf=0
CC[C@@H](C)[C@H](NC(=O)OC(C)(C)C)c1nnc(S(=O)(=O)Cc2cc(C)ccc2C)o1	0	0	225	0	115	123	100
CN(C)c1ncc(C2=C(Cl)C(=O)C(N3CCCC3)=C(Cl)C2=O)s1	0	0	83	0	108	0	0
